The record followed here is ChEMBL document CHEMBL4602689, “Absolute Configuration and Antibiotic Activity of Piceamycin” (J Nat Prod, 2020).

Assay [1] deals with MDA-MB-231. Description: Antiproliferative activity against human MDA-MB-231 cells assessed as reduction in cell viability by sulforhodamine B assay. The assay is classed as functional, cell-based. An outline of the steps: (§1)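 Cells kept in DMEM with 10% heat-inactivated FBS plus penicillin, streptomycin and amphotericin B, at 37 °C and 5% CO₂. SRB assay: cells seeded in 96-well plates and treated for the indicated times, with 30-min zero-day controls. Fixed, stained with 0.4% SRB in 1% acetic acid, solubilized in 10 mM Tris pH 10.0, absorbance at 515 nm. IC50 by nonlinear regression.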

Assay [2] has as its system Bacillus thuringiensis. Description: Antibacterial activity against Bacillus thuringiensis KACC 10168 assessed as reduction in microbial growth after 24 hrs by two-fold serial dilution method. The assay is classed as functional. Conditions: KACC 10168, 24 h. An outline of the steps: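 Bacteria grown overnight in tryptic soy broth at 28 °C, centrifuged and washed twice in sterile water. Compounds in DMSO were serially diluted 2-fold in TSB from 128 to 0.015 μg/mL. Final inoculum was 5 × 10⁴ cfu/mL, incubated 24 h at 28 °C. MIC taken as the lowest concentration inhibiting growth. Controls were ampicillin, tetracycline, streptomycin and DMSO.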

Assay [3] relates to Escherichia coli. Description: Antibacterial activity against Escherichia coli ATCC 25922 assessed as reduction in microbial growth after 24 hrs by two-fold serial dilution method. The assay is classed as functional. The settings on record: ATCC 25922, 24 h. An outline of the steps:
(§2)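 Strains grown overnight in Mueller–Hinton broth at 37 °C, centrifuged and washed twice in sterile water. DMSO stocks were 2-fold serially diluted in MHB (128 to 0.015 μg/mL). Final inoculum was 5 × 10⁴ cfu/mL, incubated 24 h at 37 °C. MIC is the lowest concentration inhibiting growth. Controls were ampicillin, tetracycline, streptomycin and DMSO.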

Assay [4] concerns K562. Description: Antiproliferative activity against human K562 cells assessed as reduction in cell viability by sulforhodamine B assay. In kind it is functional, cell-based. An outline of the steps: (§3)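 Cells kept in RPMI 1640 with 10% heat-inactivated FBS plus penicillin, streptomycin and amphotericin B, at 37 °C and 5% CO₂. Cells seeded in 96-well plates and treated for the indicated times; zero-day controls read after 30 min. Fixed, stained with 0.4% SRB in 1% acetic acid, dye dissolved in 10 mM Tris pH 10.0, A515 read. IC50 by nonlinear regression.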
In general terms: In SRB staining, fixed cells bind dye roughly in proportion to their protein.

Assay [5] deals with Salmonella enterica. Description: Antibacterial activity against Salmonella enterica ATCC 14028 assessed as reduction in microbial growth after 24 hrs by two-fold serial dilution method. The assay is classed as functional. The settings on record: ATCC 14028, 24 h. An outline of the steps: as §2
For assay [6], the system named is Enterococcus faecalis. As to the kind of experiment: Antibacterial activity against Enterococcus faecalis ATCC 19433 assessed as reduction in microbial growth after 24 hrs by two-fold serial dilution method. In kind it is functional. Conditions: ATCC 19433, 24 h. An outline of the steps: as §2
The test system of assay [7] is Klebsiella pneumoniae. As to the kind of experiment: Antibacterial activity against Klebsiella pneumoniae ATCC 10031 assessed as reduction in microbial growth after 24 hrs by two-fold serial dilution method. The assay is classed as functional. Conditions: ATCC 10031, 24 h. An outline of the steps:
as §2

Assay [8] has as its system HCT-116. As to the kind of experiment: Antiproliferative activity against human HCT116 cells assessed as reduction in cell viability by sulforhodamine B assay. The assay is classed as functional, cell-based. An outline of the steps:
as §3

Assay [9] relates to Staphylococcus aureus. Description: Antibacterial activity against Staphylococcus aureus ATCC 25923 assessed as reduction in microbial growth after 24 hrs by two-fold serial dilution method. In kind it is functional. The settings on record: ATCC 25923, 24 h. An outline of the steps:
as §2

The subject of assay [10] is Enterococcus faecium. Description: Antibacterial activity against Enterococcus faecium ATCC 19434 assessed as reduction in microbial growth after 24 hrs by two-fold serial dilution method. In kind it is functional. Conditions: ATCC 19434, 24 h. An outline of the steps: as §2
The test system of assay [11] is Proteus hauseri. As to the kind of experiment: Antibacterial activity against Proteus hauseri NBRC 3851 assessed as reduction in microbial growth after 24 hrs by two-fold serial dilution method. In kind it is functional. Conditions: NBRC 3851, 24 h. An outline of the steps:
as §2

For assay [12], the system named is SNU-638. As to the kind of experiment: Antiproliferative activity against human SNU638 cells assessed as reduction in cell viability by sulforhodamine B assay. The assay is classed as functional, cell-based. An outline of the steps:
as §3

The subject of assay [13] is SK-HEP1. Description: Antiproliferative activity against human SKHEP1 cells assessed as reduction in cell viability by sulforhodamine B assay. The assay is classed as functional, cell-based. An outline of the steps:
as §1

Assay [14] relates to A549. Description: Antiproliferative activity against human A549 cells assessed as reduction in cell viability by sulforhodamine B assay. In kind it is functional, cell-based. An outline of the steps:
as §3

Assay [15] relates to Trichophyton mentagrophytes. As to the kind of experiment: Growth inhibition of Trichophyton mentagrophytes IFM 40996. The assay is classed as functional, organism-based.
Assay [16] deals with Aspergillus fumigatus. As to the kind of experiment: Growth inhibition of Aspergillus fumigatus HIC 6094. In kind it is functional, organism-based.
Assay [17] relates to Candida albicans. Description: Growth inhibition of Candida albicans ATCC 10231. The assay is classed as functional, organism-based.
Assay [18] deals with Trichophyton rubrum. As to the kind of experiment: Growth inhibition of Trichophyton rubrum NBRC 9185. In kind it is functional, organism-based.

SMILES strings stand for the structures. The source made the active and inactive calls.

On to `CC1=C/C[C@@H](O)CC(=O)/C=C/C=C/C=C\C=C\C=C/[C@@H](C)CNC(=O)\C=C/C=C\C=C\1`, for which the IC50 in assay [1] amounted to 1000 nM; in assay [4] it was 960 nM; in [8], 1010 nM; in assay [12], 850 nM; in [13] it was 1870 nM; in [14], 780 nM. Besides, the minimum inhibitory concentration (MIC) is 380 µg/mL in assay [2]; greater than 130 µg/mL in assay [3]; 130 µg/mL in assay [5]; greater than 130 µg/mL in assay [6]; greater than 130 µg/mL in assay [7]; greater than 130 µg/mL in assay [9]. Also, the MIC in assay [10] and in assay [11] was 130 µg/mL each time.

As to `COc1cc([C@@H]2c3cc4c(cc3[C@@H](O[C@@H]3O[C@@H]5CO[C@@H](C)O[C@H]5[C@H](O)[C@H]3O)[C@H]3COC(=O)[C@H]23)OCO4)cc(OC)c1O` [ETOPOSIDE], the half-inhibitory concentration (IC50) in [1] is 3320 nM; in assay [4], 980 nM; in assay [8], 1360 nM; in [12], 520 nM; in assay [13], 380 nM; in [14], 600 nM.

As to `C[C@@H]1\C=C/C=C/C=C\C=C\C=C\C(=O)C2=C(O)C(=O)C[C@@]2(C)/C=C/C=C\C=C/C(=O)NC1`, the IC50 in assay [1] amounted to 660 nM; in assay [4] it was 740 nM; in [8], 220 nM; in assay [12] it was 380 nM; in assay [13] it was 320 nM; in [14], 280 nM. Moreover, the “growth inhibition (GI)” value in assay [15], in assay [16], in assay [17] and in assay [18] was “inactive” throughout. Besides, the MIC in assay [2] was 3.2 µg/mL; in [3] it was greater than 130 µg/mL; in [5], 0.083 µg/mL; in assay [6], 32 µg/mL; in [7], greater than 130 µg/mL; in [9], 0.025 µg/mL. The MIC in assay [10] turned out to be 5.3 µg/mL; in assay [11] it was 0.025 µg/mL.

Consider `CC1(C)S[C@@H]2[C@H](NC(=O)[C@H](N)c3ccccc3)C(=O)N2[C@H]1C(=O)O` [AMPICILLIN], for which the MIC in assay [3] was 16 µg/mL; in assay [5] it was 0.25 µg/mL; in [6] it was 0.5 µg/mL; in assay [7] it was greater than 130 µg/mL; in assay [9], 0.17 µg/mL; in [10], 1 µg/mL. In [11], the minimum inhibitory concentration (MIC) stood at 0.03 µg/mL.

`CN[C@@H]1[C@H](O[C@H]2[C@H](O[C@H]3[C@H](O)[C@@H](O)[C@H](N=C(N)N)[C@@H](O)[C@@H]3N=C(N)N)O[C@@H](C)[C@]2(O)C=O)O[C@@H](CO)[C@H](O)[C@H]1O` [STREPTOMYCIN]: the MIC in [2] turned out to be 130 µg/mL.

For `CC1=C\C[C@@H](O)CC(=O)/C=C/C=C/C=C\C=C\C=C/[C@@H](C)CNC(=O)\C=C/C=C/C=C/1`, the “growth inhibition (GI)” value in [15], in assay [16], in assay [17] and in [18] was “inactive” throughout.

As for `CN(C)[C@@H]1C(O)=C(C(N)=O)C(=O)[C@@]2(O)C(O)=C3C(=O)c4c(O)cccc4[C@@](C)(O)[C@H]3C[C@@H]12` [TETRACYCLINE], the MIC in [7] was determined as 0.44 µg/mL.

In general, IC50 refers to the concentration needed to halve the response being measured. A word on the MIC: it is the smallest concentration in the dilution series that meets the test's criterion for growth inhibition.
